Data: ChEMBL document CHEMBL4715825, “Synthesis and biological evaluations of marine oxohexadecenoic acids: PPARα/γ dual agonism and anti-diabetic target gene effects” (Eur J Med Chem, 2018)
The source made the active and inactive calls. The calls are words filed in the database; no cut-off is given here.

Tests used:
Assay type in all cases: cell-based
Details in all cases: filed as agonist
[1] = biological target: T1, Peroxisome proliferator-activated receptor alpha (Homo sapiens) (UniProt Q07869); assay: Agonist activity at human PPARalpha in human HuH-7 cells assessed as increase in ACSL3 gene expression at 50 uM incubated for 24 hrs by SYBR-green based qPCR analysis
T1 sequence (whole entry): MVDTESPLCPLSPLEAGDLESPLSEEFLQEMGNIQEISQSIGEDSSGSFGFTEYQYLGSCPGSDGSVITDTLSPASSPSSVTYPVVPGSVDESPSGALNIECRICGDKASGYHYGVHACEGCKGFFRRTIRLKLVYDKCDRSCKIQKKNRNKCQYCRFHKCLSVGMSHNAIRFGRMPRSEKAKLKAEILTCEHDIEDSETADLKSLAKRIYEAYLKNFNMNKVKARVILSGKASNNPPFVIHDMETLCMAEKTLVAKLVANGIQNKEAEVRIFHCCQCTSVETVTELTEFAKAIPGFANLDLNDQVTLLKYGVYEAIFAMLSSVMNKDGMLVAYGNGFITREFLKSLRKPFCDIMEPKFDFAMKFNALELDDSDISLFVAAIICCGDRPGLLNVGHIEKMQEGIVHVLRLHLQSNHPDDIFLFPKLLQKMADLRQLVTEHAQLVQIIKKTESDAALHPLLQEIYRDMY
Method in brief: (§1)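 Cells were seeded at 2×10^5 per well and treated 24 h later with compound in DMSO (final 0.1%). The next day, cells were washed and scraped into RLT buffer. RNA was isolated, and target gene mRNA was quantified by SYBR-green qPCR with specific primers.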

[2] = biological target: T1, Peroxisome proliferator-activated receptor alpha (Homo sapiens); assay: Agonist activity at human PPARalpha in human HuH-7 cells assessed as increase in PLIN1 gene expression at 50 uM incubated for 24 hrs by SYBR-green based qPCR analysis; method in brief: as §1
[3] = biological target: T1, Peroxisome proliferator-activated receptor alpha (Homo sapiens); assay: Agonist activity at human PPARalpha in 8 day differentiated human SGBS cells assessed as increase in ANGPTL4 gene expression at 25 uM incubated for 24 hrs by SYBR-green based qPCR analysis
Method in brief: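 SGBS preadipocytes were seeded at passage P6-P8 and grown to confluence. They were differentiated for 4 days in Quickdiff (3FC plus dexamethasone, IBMX and rosiglitazone), then kept in 3FC with medium renewed every fourth day. On day 8, cells were stimulated for 24 h in 3FC with compound:BSA or rosiglitazone. SYBR-green qPCR used gene-specific primers. Data are mean ± SEM of three biological replicates in duplicate.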

With CCCCCCCC(=O)/C=C/CCCCCC(=O)O the Activity [1] was “Active”.
CCCCC/C=C/C(=O)CCCCCCCC(=O)O was tested, and the Activity [2] was “Active” and the Activity [3] was “Active”.
